ChEMBL document CHEMBL1681740, “Quinolizidinone carboxylic acid selective M1 allosteric modulators: SAR in the piperidine series” (Bioorg Med Chem Lett, 2011)
Substitutions are numbered along the chain they refer to. Active and inactive are the calls of the source. The calls are words filed in the database; no cut-off is given here.

How the values were obtained:
[1] = Plasma protein binding in rat; assay type: ADME, cell-free; conditions: read-out: PPB (converted)
[2] = Ratio of drug uptake in brain to plasma in Sprague-Dawley rat at 10 mg/kg, po; assay type: ADME, organism-based; set-up: dose 10 mg/kg, route oral; conditions: read-out: BPR
Method in brief: (§1)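 Sprague-Dawley rats dosed orally at 10 mg/kg in 0.5% methocel. Drug levels measured by bioanalysis of plasma, brain and CSF; brain/plasma ratio derived from these. Interanimal variability under 20%.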

[3] = molecular target: T1, Muscarinic acetylcholine receptor M1 (Homo sapiens) (UniProt P11229); assay: Positive allosteric modulation at human muscarinic M1 receptor expressing CHO cells assessed as potentiation of acetylcholine-induced calcium mobilization by FLIPR assay; assay type: functional, cell-based
T1 sequence (whole entry): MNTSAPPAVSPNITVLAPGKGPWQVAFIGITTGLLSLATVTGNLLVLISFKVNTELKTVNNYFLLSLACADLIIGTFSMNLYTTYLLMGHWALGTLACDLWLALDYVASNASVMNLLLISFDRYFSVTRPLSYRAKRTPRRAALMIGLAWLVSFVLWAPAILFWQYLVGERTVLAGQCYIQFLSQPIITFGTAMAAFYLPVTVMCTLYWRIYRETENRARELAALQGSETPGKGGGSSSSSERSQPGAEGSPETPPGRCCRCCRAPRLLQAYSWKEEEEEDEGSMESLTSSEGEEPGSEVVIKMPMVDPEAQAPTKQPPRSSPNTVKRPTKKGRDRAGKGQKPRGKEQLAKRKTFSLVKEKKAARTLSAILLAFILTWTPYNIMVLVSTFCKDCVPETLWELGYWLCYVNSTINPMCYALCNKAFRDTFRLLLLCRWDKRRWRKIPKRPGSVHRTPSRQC
Method in brief: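 CHO cells expressing human M1 receptor. Inflection point determined in the presence of an EC20 concentration of acetylcholine. Mean of at least two experiments; interassay variability ±30%.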

[4] = Plasma protein binding in human; assay type: ADME, cell-free; conditions: read-out: PPB (converted)
[5] = molecular target: Voltage-gated inwardly rectifying potassium channel KCNH2 (Homo sapiens, UniProt Q12809); assay: Binding affinity to human ERG at <1 uM
Sequence of Voltage-gated inwardly rectifying potassium channel KCNH2 (Q12809 whole entry): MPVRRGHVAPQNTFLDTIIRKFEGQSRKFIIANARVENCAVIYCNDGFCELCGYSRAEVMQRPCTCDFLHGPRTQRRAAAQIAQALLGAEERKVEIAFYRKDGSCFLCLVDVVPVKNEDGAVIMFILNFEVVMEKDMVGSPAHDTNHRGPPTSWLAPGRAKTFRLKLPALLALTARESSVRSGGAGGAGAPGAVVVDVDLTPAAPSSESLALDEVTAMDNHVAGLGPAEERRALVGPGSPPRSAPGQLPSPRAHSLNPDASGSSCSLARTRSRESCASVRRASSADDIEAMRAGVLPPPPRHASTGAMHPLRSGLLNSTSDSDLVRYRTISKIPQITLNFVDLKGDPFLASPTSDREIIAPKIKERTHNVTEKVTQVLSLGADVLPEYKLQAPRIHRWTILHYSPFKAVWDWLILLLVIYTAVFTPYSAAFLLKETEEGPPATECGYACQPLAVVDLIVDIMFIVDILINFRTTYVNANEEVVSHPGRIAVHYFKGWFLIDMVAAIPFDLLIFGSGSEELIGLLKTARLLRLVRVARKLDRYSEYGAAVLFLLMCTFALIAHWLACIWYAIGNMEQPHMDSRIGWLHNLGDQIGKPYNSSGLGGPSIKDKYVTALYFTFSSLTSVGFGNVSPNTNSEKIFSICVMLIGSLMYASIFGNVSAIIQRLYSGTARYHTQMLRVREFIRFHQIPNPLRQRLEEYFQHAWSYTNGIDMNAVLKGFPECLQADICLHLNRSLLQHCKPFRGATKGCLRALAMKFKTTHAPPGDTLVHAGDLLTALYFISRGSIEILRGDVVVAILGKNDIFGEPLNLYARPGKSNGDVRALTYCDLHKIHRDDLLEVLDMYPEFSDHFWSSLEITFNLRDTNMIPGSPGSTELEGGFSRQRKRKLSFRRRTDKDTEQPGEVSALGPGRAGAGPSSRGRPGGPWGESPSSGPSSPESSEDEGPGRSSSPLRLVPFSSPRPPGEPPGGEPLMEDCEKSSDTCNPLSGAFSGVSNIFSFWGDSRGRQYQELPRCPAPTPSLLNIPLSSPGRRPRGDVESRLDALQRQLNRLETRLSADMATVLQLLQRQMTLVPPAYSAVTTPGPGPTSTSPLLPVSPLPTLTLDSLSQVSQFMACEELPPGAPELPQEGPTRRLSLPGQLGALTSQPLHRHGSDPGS

[6] = system: Plasma; assay: Plasma concentration in Sprague-Dawley rat at 10 mg/kg, po; assay type: ADME, organism-based; set-up: dose 10 mg/kg, route oral; conditions: in vivo; method in brief: as §1
[7] = Drug uptake in Sprague-Dawley rat CSF at 10 mg/kg, po; assay type: ADME, organism-based, Cerebrospinal fluid; set-up: dose 10 mg/kg, route oral; conditions: in vivo, read-out: Drug uptake; method in brief: as §1
[8] = Ratio of drug uptake in CSF to fraction unbound in plasma in rat; assay type: ADME, cell-free
Method in brief: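 Sprague-Dawley rats, oral 10 mg/kg in 0.5% methocel. CSF level divided by unbound plasma level, with unbound plasma derived using rat plasma protein binding values.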

[9] = system: Brain; assay: Drug uptake in Sprague-Dawley rat brain at 10 mg/kg, po; assay type: ADME, organism-based; set-up: dose 10 mg/kg, route oral; conditions: in vivo, read-out: Drug uptake; method in brief: as §1
[10] = system: Mus musculus; assay: Antiamnesic activity against in contextual fear conditioning B6SJL mouse modle assessed as reversal of scopolamine-induced episodic memory deficit in at 30 mg/kg; assay type: functional, organism-based; set-up: dose 30 mg/kg
Method in brief: (§2)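 Contextual fear conditioning model of episodic memory in B6SJL mice; scopolamine-induced deficit; test agents given at 3, 10 and 30 mpk; read-out is reversal of the scopolamine deficit.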

[11] = system: Mus musculus; assay: Antiamnesic activity against in contextual fear conditioning B6SJL mouse modle assessed as reversal of scopolamine-induced episodic memory deficit in at 10 mg/kg; assay type: functional, organism-based; set-up: dose 10 mg/kg; method in brief: as §2
[12] = system: Mus musculus; assay: Antiamnesic activity against in contextual fear conditioning B6SJL mouse modle assessed as reversal of scopolamine-induced episodic memory deficit in at 3 mg/kg; assay type: functional, organism-based; set-up: dose 3 mg/kg; method in brief: as §2
[13] = Ratio of drug uptake in CSF to fraction unbound in plasma in P-gp knock out CF-1 mouse after 30 mins; assay type: ADME, cell-free; conditions: 0.5 h
Method in brief: (§3)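 CF-1 mice, wild type and P-gp knockout, were treated with the compound. Plasma and CSF were collected 30 minutes after treatment. The value is the CSF concentration divided by the unbound plasma concentration (CSF/U plasma ratio), reported separately for each genotype.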

[14] = system: Plasma; assay: Plasma concentration in B6SJL mouse at 30 mg/kg; assay type: ADME, organism-based; set-up: dose 30 mg/kg; conditions: in vivo
Method in brief: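 Plasma drug levels in B6SJL mice measured after 30 mpk dosing in the contextual fear conditioning study.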

[15] = Distribution coefficient, log D of the compound; assay type: physicochemical; conditions: octanol/water
[16] = molecular target: T2, Muscarinic acetylcholine receptor M1 (Rattus norvegicus) (UniProt P08482); assay: Positive allosteric modulation at rat muscarinic M1 receptor
T2 sequence (whole entry): T1 sequence (whole entry) with A5V, T254S, P309S, R320K, A337G, I413V

[17] = Ratio of drug uptake in CSF to fraction unbound in plasma in wild type CF-1 mouse after 30 mins; assay type: ADME, cell-free; conditions: 0.5 h; method in brief: as §3
[18] = molecular target: T1, Muscarinic acetylcholine receptor M1 (Homo sapiens); assay: Positive allosteric modulation at human muscarinic M1 receptor expressing CHO cells assessed as potentiation of acetylcholine-induced calcium mobilization at 0.1 to 1 uM by FLIPR assay; assay type: functional, cell-based
Method in brief: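 Human M1-expressing CHO cells; calcium mobilization read-out. Acetylcholine dose–response curves run with modulator at rising concentrations from 0.1 to 1 μM; fold potentiation taken from the leftward shift of the curve.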

| SMILES | IP [3] | also measured |
| --- | --- | --- |
| O=C(O)c1cc(CN2CCc3ccccc3C2c2ccncc2)c2ccccn2c1=O (stereo not drawn) | 0.053 µM | fraction unbound [1]: 0.06; Kp [2]: 0.14; fraction unbound [4]: 0.04; Activity [5]: Active; concentration [6]: 9780 nM; concentration [7]: 230 nM; Ratio [8]: 0.37; concentration [9]: 1340 nM |
| O=C(O)c1cc(CN2CCc3ncncc3C2)c2ccccn2c1=O | 1.8 µM | – |
| O=C(O)c1cc(CN2CCc3ccccc3C2c2ccccc2)c2ccccn2c1=O (stereo not drawn) | 0.56 µM | – |
| COC(=O)C1c2ccccc2CCN1Cc1cc(C(=O)O)c(=O)n2ccccc12 (stereo not drawn) | 1.7 µM | – |
| O=C(O)c1cc(CN2CCc3cc(Br)ccc3C2)c2ccccn2c1=O | 0.63 µM | – |
| O=C(O)c1cc(CN2CCc3cnccc3C2)c2ccccn2c1=O | 0.9 µM | – |
| CSc1ccc2c(c1)CCN(Cc1cc(C(=O)O)c(=O)n3ccccc13)C2 | > 10 µM | – |
| O=C(O)c1cc(CN2CCC(n3ccnc3)CC2)c2ccccn2c1=O | 1.9 µM | – |
| O=C(O)c1cc(CN2CCc3ccccc3C2C2CCCCC2)c2ccccn2c1=O (stereo not drawn) | > 100 µM | – |
| O=C(O)c1cc(CN2CCc3ccncc3C2)c2ccccn2c1=O | 1.7 µM | – |
| Cn1c(C2CCN(Cc3cc(C(=O)O)c(=O)n4ccccc34)CC2)nc2ccccc21 | 30 µM | – |
| O=C(O)c1cn(Cc2ccc3ccccc3c2)c2ccccc2c1=O | 0.08 µM | – |
| O=C(O)c1cc(CN2CCc3cc(-c4ccncc4)ccc3C2)c2ccccn2c1=O | 0.39 µM | – |
| O=C(O)c1cc(CN2CCC(n3nnc4ccccc43)CC2)c2ccccn2c1=O | 6 µM | – |
| CCOC(=O)C1Cc2ccccc2CN1Cc1cc(C(=O)O)c(=O)n2ccccc12 (stereo not drawn) | > 100 µM | – |
| O=C(O)c1cc(CN2CCC(c3cnccn3)CC2)c2ccccn2c1=O | 11 µM | – |
| O=C(O)c1cc(CN2CCC(n3ccnn3)CC2)c2ccccn2c1=O | 1.7 µM | – |
| O=C(O)c1cc(CN2CCc3cc(-c4ccccc4)ccc3C2)c2ccccn2c1=O | 0.56 µM | – |
| O=C(O)c1cc(CN2CCc3ncccc3C2)c2ccccn2c1=O | 0.83 µM | – |

| SMILES | IP [3] | also measured |
| --- | --- | --- |
| O=C(O)c1cc(CN2CCC(c3nc4ccccc4[nH]3)CC2)c2ccccn2c1=O | 0.12 µM | fraction unbound [1]: 0.23; fraction unbound [4]: 0.18; concentration [6]: 132 nM |
| COc1ccc2c(c1)CCN(Cc1cc(C(=O)O)c(=O)n3ccccc13)C2 | 1.4 µM | – |
| Cc1ccc2c(c1)CCN(Cc1cc(C(=O)O)c(=O)n3ccccc13)C2 | 1.1 µM | – |
| O=C(O)c1cc(CN2CCc3ccccc3C2c2cccs2)c2ccccn2c1=O (stereo not drawn) | 0.6 µM | – |
| O=C(O)c1cc(CN2CCc3ccc(Cl)cc3C2)c2ccccn2c1=O | 0.63 µM | – |
| O=C(O)c1cc(CN2CCc3cc(F)ccc3C2)c2ccccn2c1=O | 0.78 µM | – |
| O=C(O)c1cc(CN2CCC(c3cccnc3F)CC2)c2ccccn2c1=O | 0.84 µM | – |
| O=C(O)c1cc(CN2CCc3ccccc3C2)c2ccccn2c1=O | 1.7 µM | – |
| O=C(O)c1cc(CN2CCC(n3cccn3)CC2)c2ccccn2c1=O | 0.78 µM | – |
| O=C(O)c1cc(CN2CCc3ccccc3C2c2ccccc2F)c2ccccn2c1=O (stereo not drawn) | 0.15 µM | – |
| O=C(O)c1cc(CN2CCC(n3cnc4ccccc43)CC2)c2ccccn2c1=O | 0.55 µM | fraction unbound [1]: 0.24; fraction unbound [4]: 0.21; logD [15]: 0.92 |
| O=C(O)c1cc(CN2CCC(c3ncccn3)CC2)c2ccccn2c1=O | 13 µM | – |
| N#Cc1ccc(N2CCN(Cc3cc(C(=O)O)c(=O)n4ccccc34)CC2)cc1 | 0.52 µM | Ratio [8]: 0.42 |
| O=C(O)c1cc(CN2CCc3c(Cl)cccc3C2)c2ccccn2c1=O | 0.85 µM | – |
| CCOC(=O)C1CN(Cc2cc(C(=O)O)c(=O)n3ccccc23)Cc2ccccc21 (stereo not drawn) | 3.6 µM | – |
| N#Cc1ccc2c(c1)CCN(Cc1cc(C(=O)O)c(=O)n3ccccc13)C2 | 0.61 µM | – |
| CCOC(=O)C1c2ccccc2CCN1Cc1cc(C(=O)O)c(=O)n2ccccc12 (stereo not drawn) | 0.34 µM | – |
| O=C(O)c1cc(CN2CCc3cc(Cl)ccc3C2)c2ccccn2c1=O | 0.33 µM | Activity [10]: inactive; Activity [11]: inactive; Activity [12]: inactive; fraction unbound [1]: 0.04; Kp [2]: 0.86; fraction unbound [4]: 0.02; concentration [6]: 4240 nM; concentration [14]: 16000 nM; logD [15]: 2.37; concentration [7]: 86 nM; Ratio [8]: 0.63; concentration [9]: 3690 nM; Activity [18]: Active |

Now from value to compound, other results behind:

| IP [3] | SMILES | also measured |
| --- | --- | --- |
| 1.5 µM | O=C(O)c1cc(CN2CCC(c3cccc(F)c3)CC2)c2ccccn2c1=O | – |
| 1.7 µM | O=C(O)c1cc(CN2CCC(c3ccc(F)cc3)CC2)c2ccccn2c1=O | – |
| 1.3 µM | O=C(O)c1cc(CN2CCC(c3ccccc3)CC2)c2ccccn2c1=O | – |
| 1.5 µM | O=C(O)c1cc(CN2CCC(c3cc[nH]n3)CC2)c2ccccn2c1=O | – |
| 4.3 µM | COc1ccc(C2CCN(Cc3cc(C(=O)O)c(=O)n4ccccc34)CC2)cc1 | – |
| 1.7 µM | O=C(O)c1cc(CN2CCC(c3ccccc3F)CC2)c2ccccn2c1=O | – |
| 0.91 µM | O=C(O)c1cc(CN2CCC(c3cccc(Cl)c3)CC2)c2ccccn2c1=O | – |
| 1.3 µM | N#Cc1ccc(C2CCN(Cc3cc(C(=O)O)c(=O)n4ccccc34)CC2)cc1 | – |
| 0.95 µM | O=C(O)c1cc(CN2CCC(c3ccncc3)CC2)c2ccccn2c1=O | – |
| 1.7 µM | Cc1ccc(C2CCN(Cc3cc(C(=O)O)c(=O)n4ccccc34)CC2)cc1 | Activity [10]: inactive; Activity [11]: inactive; Activity [12]: inactive; fraction unbound [1]: 0.11; Ratio [13]: 0.42; Kp [2]: 6; fraction unbound [4]: 0.09; concentration [6]: 915 nM; concentration [14]: 31000 nM; logD [15]: 2.97; concentration [7]: 28 nM; IP [16]: 760 nM; Ratio [8]: 0.7; concentration [9]: 5780 nM; Ratio [17]: 0.37; Activity [18]: Active |
| 0.77 µM | O=C(O)c1cc(CN2CCC(c3ccc(Cl)cc3)CC2)c2ccccn2c1=O | – |
| 1.2 µM | O=C(O)c1cc(CN2CCC(c3ccc(Br)cc3)CC2)c2ccccn2c1=O | – |
| 0.46 µM | O=C(O)c1cc(CN2CCC(c3ccc(C(F)(F)F)cc3)CC2)c2ccccn2c1=O | – |
| 7 µM | O=C(O)c1cc(CN2CCC(c3cncnc3)CC2)c2ccccn2c1=O | – |
| 4.3 µM | O=C(O)c1cc(CN2CCC(c3ccncn3)CC2)c2ccccn2c1=O | – |
| 2.2 µM | O=C(O)c1cc(CN2CCC(c3cccc(F)n3)CC2)c2ccccn2c1=O | – |
| 2.1 µM | O=C(O)c1cc(CN2CCC(c3ccc(F)nc3)CC2)c2ccccn2c1=O | – |
